Compound activity: PubChem BioAssay, several laboratories
T cell modulator: modulators of CD8 T cell-vesicle binding, primary screen, mouse 2C CD8+ T cells, flow cytometry; 2C CD8+ T cell-vesicle binding; active compounds read low; response (vesicle binding), % at 7 µM; 0.068% of 330,000 active;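 active means response, share of CD8 T cells binding vesicles, and their 90th percentile fluorescence all below set limits, cut at about 80% in these data, passing the limit was not always enough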;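 further: values below 100% mean blocked vesicle binding to the CD8+ T cells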
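incubation = binding step 1.5 h, 37 °C, antibody labelling 20 min, ice | test system = 2C mouse CD8+ T cells | read-out basis = percent CD8+ FL2 mean versus row control | controls = Peptide-free naked vesicles (low) and QL9 vesicles with 0.7% DMSO vehicle (high) | detection = flow cytometry of vesicle-bound cells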
Casp6 inh: human caspase-6 inhibitors, primary screen, biochemical, VEID-R110 fluorescence, single point, set 2 | P55212 | purified caspase-6, Z-VEID-R110 cleavage fluorescence | inhibition, % at 12.5 µM | 0.53% of 350,000 active | AID 686996, 2013;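 active means mean inhibition across replicates at least about 35%, with every replicate also reaching that limit, limit read from the data; inconclusive means only one of the two criteria met; inactive means neither criterion met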;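 further: 0% = median of neutral control wells and 100% = no fluorescence left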
Target sequence (P55212 24-179 limits assumed): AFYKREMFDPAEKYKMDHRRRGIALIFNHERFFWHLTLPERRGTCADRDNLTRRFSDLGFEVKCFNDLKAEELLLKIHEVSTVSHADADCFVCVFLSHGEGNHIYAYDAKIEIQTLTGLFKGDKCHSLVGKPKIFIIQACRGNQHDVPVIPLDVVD
Target sequence (P55212 194-293 limits assumed): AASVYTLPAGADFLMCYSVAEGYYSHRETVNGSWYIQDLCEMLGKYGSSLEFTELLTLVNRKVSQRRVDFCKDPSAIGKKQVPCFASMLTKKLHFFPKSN
Myeloid diff MLP: induction of myeloid progenitor differentiation, primary screen, cell-based, flow cytometry, MLPCN library. ER-HoxA9 myeloid progenitors, lysozyme-GFP differentiation. calls only at 10 µM. 1% of 360,000 active. AID 624256, 2012;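 active means normalized GFP-positive differentiation at or above the plate's own cutoff, the solvent-only control mean plus 3 SD; inconclusive means no clear call, values can overlap the other calls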;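 further: cells exposed to compound for four days before flow analysis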
Vif imaging: HIV Vif self-association inhibitors, primary screen, imaging, HEK293T, single point; HEK293T cells, Vif self-association by quenched fluorescence, 24 h; AID 602346, 2012; 0.35% of 340,000 active; inhibition, % at 7.49 µM; in the data active means inhibition above about 50%, passing the limit was not always enough; inconclusive means no clear call, values can overlap the other calls; inactive means below about 31%
Myeloid diff: inducers of myeloid progenitor differentiation, confirmation, cell-based, GFP/Mac1 flow cytometry, cherry pick 01; shares compounds with Myeloid diff MLP; ER-HoxA9 myeloid progenitors, GFP/Mac1 double-positive flow; calls only; 2% of 2,300 active;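 active means share of green or green-and-red cells above 9 and 9% in run 1 or 4 and 3% in run 2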
GFP autofluor: counter-screen for myeloid differentiation promoters: compound fluorescence | shares compounds with Myeloid diff MLP | ER-HoxA9 myeloid progenitors, no estrogen, GFP autofluorescence flow cytometry; vehicle wells 0%, positive control 100% | fluorescence response, % (no concentration beside the values) | 7.4% of 2,300 active;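 active means over 5% cells positive for green fluorescent reporter, or over 2% positive for both it and APC stain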;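 further: range taken on the double positive population between DMSO and positive control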
* hit, by the source's call; i = inactive; ? = inconclusive; · = no result shown; + = active, no number. A selection: hits, their analogues and other compounds. The true share with any hit is near 1.4%.

SMILES | T cell modulator | Casp6 inh | Myeloid diff MLP | Vif imaging | Myeloid diff | GFP autofluor
COc1ccccc1C(=O)Nc1ccc2ccccc2c1 | 407 | -2 | i | 6 | · | ·
CN(CC(=O)Nc1ccc(F)cc1)C(=O)c1cc(-c2ccco2)nc2ccccc12 | 477 | 12 | i | -3 | · | ·
CCOC(=O)c1c(C)[nH]c(C(=O)N/N=C\c2ccccc2Cl)c1C | 249 | · | i | -6 | i | 0
CCN1CCc2c(sc(NC(=O)c3ccc4ccccc4c3)c2C(N)=O)C1 | 283 | -1 | ? | 2 | · | ·
Cc1sc2ncn(CC(=O)NCc3ccccn3)c(=O)c2c1S(=O)(=O)N1CCOCC1 | 273 | · | i | -4 | i | 0
CCC[C@H]1CC(=O)C=C(c2ccc(OC)cc2)ON1C(=O)OC(C)(C)C | · | 6 | i | 2 | i | 0
CCOc1ccc2nc(N3CCC(C(=O)N4CCN(C5CCCCC5)CC4)CC3)sc2c1 | 225 | -5 | i | 0 | i | 0
O=C(CN1C(=O)S/C(=C\c2ccc(O)cc2)C1=O)c1ccccc1 | 470 | -3 | i | -2 | i | 2
NNC(=O)c1ccc(CSc2cccc3cccnc23)cc1 | 198 | 10 | i | -1 | i | 0
COc1ccc(Cn2c(C3CC3)nc3ccc(NC(=O)c4cccnc4)cc3c2=O)cc1 | 240 | · | + | -2 | i | 14*
COc1cccc(NCc2cc3c(C(C)(C)C)nn(-c4ccccc4)c3[nH]c2=O)c1 | 248 | · | + | 0 | i | 0
COc1ccc(-c2nc(-c3ccccn3)ncc2S(C)(=O)=O)cc1 | 146 | 1 | i | -2 | · | ·
Cc1ccc(/C=N/Nc2nc3ccccc3s2)o1 | 190 | · | i | 1 | i | 0
CCOc1ccc(/C=N/NC(=O)c2ccccc2Cl)cc1CN1CC2CC(C1)c1cccc(=O)n1C2 (centres undefined) | 981 | 1 | i | 9 | i | 0
FC(F)(F)c1cccc(NC(=S)N(CCCN2CCCC2)Cc2cccn2Cc2ccc(Cl)cc2)c1 | 160 | -13 | + | 0 | i | 41*
Oc1ccc(/C=N/NC(=S)Nc2cccnc2)cc1 | 80 | 4 | i | -7 | i | 0
CCOC(=O)c1c(C)oc2ccc(NS(=O)(=O)c3cccs3)cc12 | 490 | 1 | · | -3 | i | 0
COc1ccc(S(=O)(=O)N(C)CC(=O)Nc2ccc(F)cc2)cc1 | 484 | -1 | i | -10 | i | 0
O=C(COC(=O)c1cccs1)NCc1ccc2c(c1)OCO2 | 461 | · | + | -8 | i | 0
COc1cccc(CN2[C@H](CO)[C@@H](c3ccccc3)C23CN(C(=O)C2CCOCC2)C3)c1 | · | 1 | · | · | · | ·
O=C(Nc1ccccc1)C1Cc2c(-c3cccc(F)c3)ccnc2O1 (centres undefined) | · | 12 | i | -8 | · | ·
CCC(=O)N(C)C[C@H]1Oc2cc(-c3cccc(F)c3)ccc2S(=O)(=O)N([C@H](C)CO)C[C@@H]1C | · | 0 | · | · | · | ·
Cc1noc(C)c1NC(=O)Nc1ccc2c(c1)CC(=O)N([C@@H](C)CO)C[C@@H](C)[C@H](CN(C)S(=O)(=O)c1ccccc1)O2 | · | -3 | · | · | · | ·
C[C@H](CO)N1C[C@H](C)[C@@H](CN(C)C(=O)Nc2ccc(F)cc2)OCCCC[C@H](C)Oc2ccc(NC(=O)Nc3ccc(F)cc3)cc2C1=O | · | -7 | · | · | · | ·
CCOc1ccc(NS(=O)(=O)c2ccc(NC(=S)NC(=O)CC(C)C)cc2)cc1 | 307 | · | i | -3 | i | 2
COc1ccc2[nH]c(=O)c(CN(Cc3ccco3)Cc3nnnn3Cc3ccccc3)cc2c1 | 374 | · | i | 4 | i | 0
Cc1cccc(N2CCN(C(=O)c3ccc4c(c3)OCCO4)CC2)c1C | 546 | 8 | + | 5 | + | 0
C[C@H](CO)N1C[C@H](C)[C@@H](CN(C)S(=O)(=O)c2cn(C)cn2)Oc2ccc(NC(=O)CCCN(C)C)cc2C1=O | · | 6 | · | · | · | ·
